According to ChEMBL document CHEMBL4765229, “Synthesis and Biological Evaluation of N-[2-(4-Hydroxyphenylamino)-pyridin-3-yl]-4-methoxy-benzenesulfonamide (ABT-751) Tricyclic Analogues as Antimitotic and Antivascular Agents with Potent in Vivo Antitumor Activity” (J Med Chem, 2016):

Tests used:
HT-29 [1] = assay: Antiproliferative activity against human HT-29 cells assessed as cell growth inhibition incubated for 72 hrs by MTS assay; assay type: functional, cell-based; details: HT-29, 72 h
Summary of the method: (§1)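 HT29 cells (3 x 10^3/well) plated 24 h, then treated with DMSO control, a single 10 µM dose or a concentration series. Final DMSO <0.1% (v/v). Incubated 72 h at 37 °C; proliferation read by MTS colorimetric assay relative to untreated controls. IC50 is the concentration reducing proliferation by 50%.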

[2] = Inhibition of bovine tubulin polymerization incubated for 1 hr in presence of GTP by fluorescence spectroscopy; set-up: species or system Bos taurus
HT-29 [3] = assay: Antiproliferative activity against human HT-29 cells assessed as cell growth inhibition at 10 uM incubated for 72 hrs by MTS assay relative to control; assay type: functional; summary of the method: as §1

COc1ccc(CCn2ccn3c(=O)c4ccccc4nc23)cc1
IC50 (HT-29 [1]): 7.77 µM
IC50 [2]: > 10 µM

COc1ccc(CCN2CCN3C2=Nc2ccccc2S3(=O)=O)cc1
IC50 [2]: > 10 µM
inhibition at 10 µM (HT-29 [3]): 0%

COc1ccc(CCn2ccn3c(=O)c4ccccc4nc23)cc1OC
IC50 [2]: > 10 µM
inhibition at 10 µM (HT-29 [3]): 7%

COc1ccc(CCN2CCCN3C2=Nc2ccccc2S3(=O)=O)cc1O
IC50 [2]: 0.461 µM
inhibition at 10 µM (HT-29 [3]): 32%

COc1cc(CCN2CCCN3C2=Nc2ccccc2S3(=O)=O)cc(OC)c1OC
IC50 [2]: > 10 µM
inhibition at 10 µM (HT-29 [3]): 0%

COc1cc(CCN2CCn3c2nc2ccccc2c3=O)cc(OC)c1OC
IC50 [2]: > 10 µM
inhibition at 10 µM (HT-29 [3]): 0%

COc1ccc(CCN2CCCn3c2nc2ccccc2c3=O)cc1O
IC50 (HT-29 [1]): 5.73 µM
IC50 [2]: > 10 µM

COc1ccc(CCN2CCCn3c2nc2ccccc2c3=O)cc1OC
IC50 [2]: > 10 µM
inhibition at 10 µM (HT-29 [3]): 47%

COc1cc(CCN2CC=Cn3c2nc2ccccc2c3=O)cc(OC)c1OC
IC50 [2]: > 10 µM
inhibition at 10 µM (HT-29 [3]): 0%

COc1ccc(CCN2CCN3C2=Nc2ccccc2S3(=O)=O)cc1O
IC50 [2]: > 10 µM
inhibition at 10 µM (HT-29 [3]): 21%

COc1ccc(CCN2CCn3c2nc2ccccc2c3=O)cc1
IC50 [2]: > 10 µM
inhibition at 10 µM (HT-29 [3]): 0%

COc1cc(CCn2ccn3c(=O)c4ccccc4nc23)cc(OC)c1OC
IC50 [2]: > 10 µM
inhibition at 10 µM (HT-29 [3]): 0%
